Experimental data from ChEMBL document CHEMBL4177557, “Anti-inflammatory Flavan-3-ol-dihydroretrochalcones from Daemonorops draco” (J Nat Prod, 2017).

How the values were obtained:
[1] = system: Neutrophil; assay: Inhibition of fMLP/CB-induced superoxide anion production in human neutrophils assessed as SOD-based ferricytochrome c reduction assay; format: functional, cell-based
Method in brief: (§1)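 Isolated human neutrophils stimulated with fMLP plus cytochalasin B. Superoxide measured as SOD-inhibitable ferricytochrome c reduction. Azurophilic degranulation measured as elastase release. IC50, the concentration giving 50% inhibition, calculated by computer; mean ± SEM, n = 3–5; Student's t test.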

[2] = system: Neutrophil; assay: Inhibition of fMLP/CB-induced elastase release in human neutrophils; format: functional, cell-based; method in brief: as §1

IC50 [1]	IC50 [2]	SMILES
3.1 µM	4.5 µM	COC1=CC(=O)C(C)=C2O[C@]3(c4ccccc4)Oc4cc(O)c(C)c(OC)c4[C@@H]([C@H]3O)[C@]12CCC(=O)c1ccccc1
> 10 µM	> 10 µM	COC1=CC(=O)[C@]2(C)C(=O)[C@@]1(CCC(=O)c1ccccc1)[C@H]1c3c(cc(O)c(C)c3OC)O[C@]2(c2ccccc2)[C@@H]1O
> 10 µM	> 10 µM	COC1=C(CCC(=O)c2ccccc2)C(=O)[C@@H]2C(=O)[C@H]1[C@H]1c3c(cc(O)c(C)c3OC)O[C@]2(c2ccccc2)[C@@H]1O
0.4 µM	1.5 µM	O=c1cc(N2CCOCC2)oc2c(-c3ccccc3)cccc12 [LY-294002]
